# Measurements: paper PMC4059610 (Cell, 2014)
# How the values were obtained:
# WRC = conditions: ref Nakao et al., 2008, Tai et al., 2010 (PCDH10, PCDH19), Bernadskaya et al., 2012, Stavoe et al., 2012 (DCC), 2012 (ROBO1), Karpushev et al., 2011 (ENaC); cited from earlier work
# WRC (2MBP-ΔWRC) = assay: MBP pull-down by immobilized 2MBP-ΔWRC; type: binding, human; conditions: data not shown
# Summary of the method: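 Bait was immobilized 2MBP-ΔWRC, either wild type or the AW form (R106A/G110W in Abi2). It was mixed on affinity beads with a 5- to 10-fold excess of GST-tagged receptor cytoplasmic tails, purified by glutathione affinity chromatography with or without ion exchange and size exclusion. Beads were incubated and washed, then eluted with maltose. Retained proteins were seen on Coomassie-stained gels.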
# WRC / Arp2/3 complex = assay: Arp2/3-mediated pyrene-actin assembly assay; type: biochemical; conditions: minimal WIRS peptide; 100 nM WRC217, Fig. 5A
# [1] = test system: 2MBP-ΔWRC / GST-hPCDH10 CT interaction; assay: Competition of 2MBP-ΔWRC pull-down of PCDH10 CT; type: binding, human; conditions: Fig. 1D
# Summary of the method: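 Immobilized 2MBP-ΔWRC bait was mixed on affinity beads with a 5- to 10-fold excess of GST-tagged PCDH10 cytoplasmic tail prey, with wild-type WIRS peptide or T8A/F9A mutant peptide as competitor. After incubation and washing, bound proteins were eluted with maltose.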
# endogenous WRC = assay: GST-PCDH10 CT pull-down of endogenous WRC from mouse brain lysate; type: binding; conditions: 100 μM WIRS peptide, Fig. 6A
# Summary of the method: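 Immobilized GST-PCDH10 cytoplasmic tail was incubated with mouse brain lysate on glutathione affinity beads. Competitor was buffer or 100 μM WIRS peptide, either wild type or T8A/F9A mutant. Beads were washed and bound proteins eluted with reduced glutathione. Retained endogenous WRC was detected by Western blot.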
# [2] = test system: endogenous PCDH10/WRC interaction; assay: Co-immunoprecipitation of WRC; type: binding; conditions: 5 mM WIRS peptide, anti-WAVE1, mouse brain lysate, n = 7, p = 0.00003, Fig. 6B
substance,measurement,setting,value
DCC: netrin receptor,"Previously shown interaction with the WRC, biochemical or genetic",WRC,previously shown to interact with the WRC biochemically or genetically
"FAT2: protocadherin FAT2, WIRS motif only found in human, mouse and chicken",Binding to WRC in vitro using its WIRS motif,WRC (2MBP-ΔWRC),binds the WRC in vitro using its WIRS motif
WIRS peptide: peptide containing the conserved sequence RSFSTFGKE of PCDH10 (WRC interacting receptor sequence),Effect on Rac1 stimulation of WRC activity,WRC / Arp2/3 complex,had no effect on Rac1 stimulation
same,Blocking of PCDH10 CT binding to 2MBP-ΔWRC,[1],blocked this interaction
same,Blocking of GST-PCDH10 CT pull-down of endogenous WRC,endogenous WRC,completely blocked the interaction
same,Effect on co-immunoprecipitation of PCDH10 with WRC,[2],weakened
